B1: tRNA (parent)
chain: GUUCCGUUGGCGUAAUGGUAACGCGUCUCCCUCCUAAGGAGAAGACUGCGGGUUCGAGUCCCGUACGGAACG

Fewer inactive variants are shown than the library holds.

From the RNAGym collection of RNA variant scans (doi:10.1126/science.aae0568) come the findings set out here.

The variants in the series derive from B1. As to the kind of experiment: yeast fitness relative to wild type (ratio to wild type); higher = fitter; tRNA-Arg(CCU), competitive growth, 37 C, YPD. In a few lines: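 Amplicons of the tRNA-Arg(CCU) gene were sequenced, 100-nucleotide paired-end, from the start population and from each end population of a pooled yeast competition. The competition, in six parallel replicates, lasted 24 hours in YPD at 37°C. Fitness relative to wild type was calculated from changes in genotype frequencies. Genotypes had to have ≥ 100 starting reads, and estimates < 0.5 were set to 0.5.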
In the case of A14G C29U G52C, the yeast fitness was at most 0.5.

As for U28C C49G, the yeast fitness is 0.909.

Turning to C24G G38A G44C, the yeast fitness was at most 0.5.

As for G18A C31A C60A, the yeast fitness was at most 0.5.

As for C22G U32C G67A, the yeast fitness is 0.564.

In the case of A40C A42U A43C G48A, the yeast fitness turned out to be 0.55.

C5U C29A A37U G38A: the yeast fitness was at most 0.5.

For the variant C22G G48C A69C, the yeast fitness turned out to be 0.589.

Regarding U2C U16C C22A C29A G51C, the yeast fitness is at most 0.5.

For G23C G51C, the yeast fitness was at most 0.5.

Take G23A C34A: the yeast fitness was 0.523.

As for G6A G23C C49G U53G A57G C61U, the yeast fitness was at most 0.5.

On to C5U G23C C55A, for which the yeast fitness is 0.566.

G6A A21G C55U C66U: the yeast fitness is at most 0.5.

On to C5U U26C A40U, for which the yeast fitness is at most 0.5.

As for A20C U54C C55U, the yeast fitness was at most 0.5.

For A37U C49A A65U, the yeast fitness was at most 0.5.

With G6C C11U A21C, the yeast fitness came to 0.671.

C22A C31U C34G: the yeast fitness turned out to be 0.536.

As for G9C U16G C31A C60A, the yeast fitness is at most 0.5.

On to A20G G56C G68C, for which the yeast fitness is 0.6.

In the case of U8A A43U C55U, the yeast fitness came out at 0.537.

A21C C27U A57G C62U: the yeast fitness came out at 0.507.

For U2C U26C, the yeast fitness came out at 0.947.

On to C34G G67A, for which the yeast fitness is 0.596.

For A14C A20G A45C A57C, the yeast fitness was at most 0.5.

For the variant C5U C24U A40G, the yeast fitness stood at 0.637.

On to G10C G23C A42G G50A A57C G67A, for which the yeast fitness is at most 0.5.

Consider U2A C49A C61G, for which the yeast fitness came out at 0.505.

In the case of G12C A21U G50C A70C, the yeast fitness is at most 0.5.

In the case of C4U C34G U35A A42U, the yeast fitness was at most 0.5.

As to U8C G9A U13A A15G A37U, the yeast fitness was 0.549.

A15G G58A G68C: the yeast fitness worked out at 0.596.

With A15G U64G A69C, the yeast fitness worked out at 0.564.

On to U13C A43G G50C G67A, for which the yeast fitness is at most 0.5.

Turning to A37C A43C C62U, the yeast fitness came out at 0.882.

In the case of U2A A21C G39A G52C C62U, the yeast fitness was at most 0.5.

Take C33U G38C: the yeast fitness is 0.609.

With C30A A70C, the yeast fitness is 1.01.

As to G10C G52A, the yeast fitness turned out to be 0.666.

For U19A C30A, the yeast fitness came out at 0.812.

As to C11U G58U C61A, the yeast fitness is at most 0.5.

For the variant A37C C60G C62G, the yeast fitness was at most 0.5.

Turning to U19G C22G C34U G68C, the yeast fitness is at most 0.5.

With C5A A40G C66U, the yeast fitness came to 0.549.

On to A15C C29U G39C A42U G48C G50U G51C A65U, for which the yeast fitness is at most 0.5.

As for C5G G17A A20C C49G G63A, the yeast fitness is at most 0.5.

In the case of C22U G38C C46U C66G, the yeast fitness is at most 0.5.

Turning to C22U C33G A42C C49G G58C C62G, the yeast fitness was at most 0.5.

As for U8C A14C C55U C61G C62G, the yeast fitness is at most 0.5.

In the case of U19G A42U, the yeast fitness was found to be 0.991.

Regarding A40U A45U G48A, the yeast fitness was determined as 0.998.

Regarding G9C A20U C27G A42C C49U A65C, the yeast fitness is at most 0.5.

With A21U C31U A57U, the yeast fitness was at most 0.5.

Regarding G6A G18A C22U, the yeast fitness stood at 0.6.

C4G A14C G50C G56C: the yeast fitness was at most 0.5.

Turning to C31G C34U A40C G41A, the yeast fitness was at most 0.5.

As for U3A C22U U28A A37U G51C C66U, the yeast fitness was at most 0.5.

U2A U3A U26A G51A: the yeast fitness is at most 0.5.

With U3A A15C G44A A57U, the yeast fitness is at most 0.5.

For the variant U26G C46G C61U, the yeast fitness came to 0.824.

With C5U U28A G41A C62U, the yeast fitness is at most 0.5.

Take U8C G17C U26C C34A A45C G48A: the yeast fitness was at most 0.5.

In the case of C31A G52C A65U, the yeast fitness was at most 0.5.

C22U C46A G58C C66U: the yeast fitness is at most 0.5.

With C11A A42C, the yeast fitness turned out to be 0.606.

As to U2C A45U C62U G63C, the yeast fitness is at most 0.5.

Turning to G25A A70C, the yeast fitness was 1.05.

Turning to C11U G68U, the yeast fitness amounted to 0.898.

In the case of U3G G18A A65U, the yeast fitness stood at 0.548.

On to G18A A20U, for which the yeast fitness was determined as 0.721.

In the case of A42G U47C C62A C66U, the yeast fitness is at most 0.5.

For C27A G67U, the yeast fitness came out at 0.745.

With A45G C66A, the yeast fitness was 0.581.

With C4A C24U C46U C55A C66U, the yeast fitness was at most 0.5.

G12C U32G C33G G68C: the yeast fitness is at most 0.5.

As for U2C C22G C31U A36U C49U, the yeast fitness came out at 0.649.

As for C5G A36G A43U, the yeast fitness worked out at 0.549.

Turning to C4U A21G C46A G68U, the yeast fitness amounted to 0.574.

With U7G G12C G23C C29G A57U C60A G68C, the yeast fitness is at most 0.5.

For G52A C60A A69G, the yeast fitness was at most 0.5.

Regarding C5U U8A G18C C29U A45C, the yeast fitness was 0.554.

C5G A15U U35A: the yeast fitness is 0.696.

As to G9A G12U A14U U53A U54C, the yeast fitness is at most 0.5.

On to C4A C5U C24U U53A A65G, for which the yeast fitness was at most 0.5.

For U3C A40G G58C A70U, the yeast fitness is at most 0.5.

As to U28G G58C, the yeast fitness was 0.771.

Turning to G23C C30G C46U A65G A70U, the yeast fitness worked out at 0.63.

Regarding G44A G58C C66U, the yeast fitness stood at 0.667.

For the variant G9A C11A C30G C46U, the yeast fitness is at most 0.5.

Consider A21G G50A C55U U64C, for which the yeast fitness is at most 0.5.

On to C33U C49G, for which the yeast fitness was determined as 0.817.

On to G6C G12A G51C C66U, for which the yeast fitness is at most 0.5.

As for U47A G48A, the yeast fitness worked out at 0.867.

In the case of G51A C60G, the yeast fitness came to 0.596.

As to A15G A20C C60U, the yeast fitness is at most 0.5.

Regarding C5G C11U C29A, the yeast fitness was determined as 0.53.

G41C C62G: the yeast fitness was 0.597.

G6C A37C G51A G52A U53C C62A: the yeast fitness amounted to 0.561.

For the variant A42U A65C, the yeast fitness stood at 0.81.

As for G17A C24U, the yeast fitness is 0.778.

Take A20G C22G G38A: the yeast fitness worked out at 0.539.

Regarding A42U C66G, the yeast fitness was found to be 0.712.

Take U7C C29G: the yeast fitness is 0.677.

Turning to A40G C62U A65C C66A, the yeast fitness is at most 0.5.

Regarding C24G A42C C60U U64A, the yeast fitness is 0.562.

On to C29A A70G, for which the yeast fitness turned out to be 0.723.

As to C5A A15C C29A A42C A45G G56C, the yeast fitness is at most 0.5.

Turning to A15U G25A, the yeast fitness worked out at 1.

For U2C A15G G38C U64A G68A A69C, the yeast fitness is at most 0.5.

As to G12A C27U G67A, the yeast fitness is 0.571.

U3C A36U A69U: the yeast fitness was at most 0.5.

For the variant C30G A43U, the yeast fitness was determined as 0.635.

In the case of C29U A45U U47C U54A, the yeast fitness was at most 0.5.

With A15G G56A C62U A70C, the yeast fitness amounted to 0.543.

As to G10A A15U A36G U47G A65U, the yeast fitness is at most 0.5.

As for C4U G10A U28A A70U, the yeast fitness is at most 0.5.

On to C5G A36U C46G C62A A69C, for which the yeast fitness is at most 0.5.

G6A A15U G18C G23C A43G C60U: the yeast fitness is at most 0.5.

For U47C C62G A65C, the yeast fitness was at most 0.5.

Consider G10A C24A A43C C61U, for which the yeast fitness is at most 0.5.

Take U8A C30G: the yeast fitness is at most 0.5.

As for A14G G25A A36G A42U G68C, the yeast fitness was 0.576.

As for C27A U32A U59C, the yeast fitness was at most 0.5.

In the case of C4A C5U C22U C34A C62G, the yeast fitness is at most 0.5.

On to U8C A42C, for which the yeast fitness is 0.857.

Consider C27U A42U A43U U47C, for which the yeast fitness stood at 0.577.

Turning to G12A A21U, the yeast fitness came to 0.729.

Turning to U2C G17A A69C, the yeast fitness is 0.576.

As to C27G A40C C60U, the yeast fitness is at most 0.5.

As for U3A C4G G9A C11G, the yeast fitness was at most 0.5.

In the case of U2G C62G G67A, the yeast fitness worked out at 0.526.

Turning to C5U C34G U64A, the yeast fitness is at most 0.5.

In the case of C29U G39U, the yeast fitness was determined as 1.07.

Take U7G U28C: the yeast fitness came out at 0.808.

Consider A20U A21U C34G G63C, for which the yeast fitness is at most 0.5.

Turning to U19C A40C G41C, the yeast fitness was 0.594.

As for C11U A57U C60G G68C, the yeast fitness is at most 0.5.

U2G C33U C34G A69U: the yeast fitness was at most 0.5.

In the case of G18A C29U U35A A70U, the yeast fitness was at most 0.5.

Regarding A45C C55U A69C, the yeast fitness is at most 0.5.

With U16C U47C C60U C62A, the yeast fitness was at most 0.5.

For C5G A20C C22U C24U C55U, the yeast fitness is at most 0.5.

In the case of C31U A65G, the yeast fitness worked out at 1.11.

Consider G41C A43U G68U, for which the yeast fitness was at most 0.5.

Turning to A40G G68U, the yeast fitness came to 0.857.

Regarding C33U A42C A70C, the yeast fitness is 0.671.

As for G67A, the yeast fitness is 0.951.

With A20G G23C A69C, the yeast fitness is at most 0.5.

For C5A A43U U47C, the yeast fitness is 0.543.

In the case of G9A U13A C24A A45C, the yeast fitness is at most 0.5.

In the case of A14G C55U A65G, the yeast fitness was determined as 0.513.

For the variant A36G U53C, the yeast fitness was found to be 0.724.

For the variant C4A C11A C33G A57C C61G, the yeast fitness stood at 0.534.

Regarding G9A C22G A45G, the yeast fitness was determined as 0.588.

For the variant C62U U64C, the yeast fitness worked out at 1.02.

In the case of G17C G23U U28A C31G A65G, the yeast fitness was at most 0.5.

With U26A C46G C61U, the yeast fitness is 0.699.

Consider U26G G67C, for which the yeast fitness came out at 0.644.

Regarding C4U C22U C55U, the yeast fitness was determined as 0.544.

For the variant A43U U54C, the yeast fitness is 0.92.

Consider U3C A20C A45C C49U, for which the yeast fitness is at most 0.5.

With U2A C60U C62A, the yeast fitness is at most 0.5.

As for C55U A65U, the yeast fitness amounted to 0.794.

Turning to A21U C34A U54A C62A A70G, the yeast fitness is at most 0.5.

Turning to G12A G18C A42U A70G, the yeast fitness is 0.598.

Regarding C11G G41C C55U G58A, the yeast fitness was at most 0.5.
